Experiments:
Rattus norvegicus [1] = assay: Effect of compound was measured on serum alpha-lipoprotein in male Dawley rats at the dose of 0.4 mmol/kg (day+10).; assay type: functional, organism-based
Method in brief: (§1)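 Male Sprague-Dawley rats (180-210 g) fed a high-cholesterol diet for 1 week before and throughout dosing. Groups of n = 6 were dosed orally twice daily for 14 days in 0.25% methylcellulose, with vehicle controls. Rats were fasted 16-18 h before orbital bleeds on days -1, +4, +7 and +10, and by aortic exsanguination on day +14. Serum α-lipoprotein cholesterol was measured by polyanionic precipitation, in mg/dL ± SD.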

Rattus norvegicus [2] = assay: Effect of compound was measured on serum alpha-lipoprotein in male Dawley rats at the dose of 0.4 mmol/kg (day+4).; assay type: functional, organism-based; method in brief: as §1
Rattus norvegicus [3] = assay: Effect of compound was measured on serum alpha-lipoprotein in male Dawley rats at the dose of 0.4 mmol/kg (day+7).; assay type: functional, organism-based; method in brief: as §1
Rattus norvegicus [4] = assay: Effect of compound was measured on serum alpha-lipoprotein in male Dawley rats at the dose of 0.4 mmol/kg (day-1).; assay type: functional, organism-based; method in brief: as §1
Rattus norvegicus [5] = assay: Effect of compound was measured on serum alpha-lipoprotein in male Dawley rats at the dose of 0.4 mmol/kg (day14).; assay type: functional, organism-based; method in brief: as §1
Rattus norvegicus [6] = assay: Effect of compound was measured on serum total cholesterol in male Dawley rats at the dose of 0.4 mmol/kg (day+10).; assay type: functional, organism-based
Method in brief: (§2)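 Serum total cholesterol was measured enzymatically on a bichromatic analyzer. Serum was separated after clotting on ice (2000g, 10 min), held at 4 °C and assayed within 48 h. Rats were male Sprague-Dawley on a high-cholesterol diet, n = 6, dosed orally twice daily for 14 days in 0.25% methylcellulose (1.0 mL/100 g). They were fasted 16-18 h before each bleed. Results are in mg/dL ± SD.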

Rattus norvegicus [7] = assay: Effect of compound was measured on serum total cholesterol in male Dawley rats at the dose of 0.4 mmol/kg (day+14).; assay type: functional, organism-based; method in brief: as §2
Rattus norvegicus [8] = assay: Effect of compound was measured on serum total cholesterol in male Dawley rats at the dose of 0.4 mmol/kg (day+4).; assay type: functional, organism-based; method in brief: as §2
Rattus norvegicus [9] = assay: Effect of compound was measured on serum total cholesterol in male Dawley rats at the dose of 0.4 mmol/kg (day+7).; assay type: functional, organism-based; method in brief: as §2
Rattus norvegicus [10] = assay: Effect of compound was measured on serum total cholesterol in male Dawley rats at the dose of 0.4 mmol/kg (day-1).; assay type: functional, organism-based; method in brief: as §2
Rattus norvegicus [11] = assay: Effect of compound was measured on serum total triglycerides in male Dawley rats at the dose of 0.4 mmol/kg (day+10).; assay type: functional, organism-based
Method in brief: (§3)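 Serum triglycerides were measured with an enzymatic triglyceride reagent on a bichromatic analyzer. Rats were male Sprague-Dawley (180-210 g) fed a high-cholesterol diet, n = 6 per group, dosed orally twice daily for 14 days in 0.25% methylcellulose or vehicle. They were fasted 16-18 h before blood collection on days -1, +4, +7, +10 (orbital plexus, light ether) and +14 (aorta). Analysis was repeated-measures ANOVA with Duncan's test.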

Rattus norvegicus [12] = assay: Effect of compound was measured on serum total triglycerides in male Dawley rats at the dose of 0.4 mmol/kg (day+14).; assay type: functional, organism-based; method in brief: as §3
Rattus norvegicus [13] = assay: Effect of compound was measured on serum total triglycerides in male Dawley rats at the dose of 0.4 mmol/kg (day+7).; assay type: functional, organism-based; method in brief: as §3
Rattus norvegicus [14] = assay: Effect of compound was measured on serum total triglycerides in male Dawley rats at the dose of 0.4 mmol/kg (day-1).; assay type: functional, organism-based; method in brief: as §3
Rattus norvegicus [15] = assay: Effect of compound on liver CH levels in male Dawley rats at the dose of 0.4 mmol/kg; assay type: functional; set-up: unit: g/100 g wet liver
Method in brief: (§4)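 Male Sprague-Dawley rats (180-210 g) were kept on a high-cholesterol diet for 1 week before and throughout treatment. Groups of n = 6 received drug in 0.25% methylcellulose orally twice daily for 14 days, or vehicle. After a 16-18 h fast, livers were excised at day +14 and homogenized in 0.1 M Tris-HCl pH 7.2 with 1.15% KCl. Lipids were extracted from 25% w/v homogenate and reported as g/100 g wet liver ± SD; groups compared by ANOVA and Duncan's test.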

Rattus norvegicus [16] = assay: Effect of compound on liver TG levels in male Dawley rats at the dose of 0.4 mmol/kg; assay type: functional; set-up: unit: g/100 g wet liver; method in brief: as §4
[17] = Effect of compound was measured on serum heparin-MnCl2 precipated ipoprotein Dawley rats at 0.4 mmol/kg dose(day+10).; assay type: functional
Method in brief: (§5)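 Cholesterol-fed male Sprague-Dawley rats, n = 6 per group, given compound or 0.25% methylcellulose orally twice daily for 14 days, and fasted 16-18 h before each bleed (days -1, +4, +7, +10, +14). Heparin-MnCl2 precipitable lipoprotein cholesterol was taken as serum total cholesterol minus α-lipoprotein cholesterol. It is reported as a ratio to α-LP cholesterol ± SD. Analysis was ANOVA with repeated measures and Duncan's test.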

[18] = Effect of compound was measured on serum heparin-MnCl2 precipated ipoprotein Dawley rats at 0.4 mmol/kg dose(day+4).; assay type: functional; method in brief: as §5
[19] = Effect of compound was measured on serum heparin-MnCl2 precipated ipoprotein Dawley rats at 0.4 mmol/kg dose(day+7).; assay type: functional; method in brief: as §5
[20] = Effect of compound was measured on serum heparin-MnCl2 precipated ipoprotein Dawley rats at 0.4 mmol/kg dose(day-1).; assay type: functional; method in brief: as §5
Rattus norvegicus [21] = assay: Effect of compound was measured on serum total triglycerides in male Dawley rats at the dose of 0.4 mmol/kg (day+4).; assay type: functional, organism-based; method in brief: as §3
[22] = Effect of compound on liver to body weight ratio in male Dawley rats at the dose of 0.4 mmol/kg; assay type: functional
Method in brief: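 Male Sprague-Dawley rats (180-210 g) were kept on a cholesterol-rich diet and dosed orally twice daily for 14 days in 0.25% methylcellulose; vehicle controls received the same; n = 6 per group. After a 16-18 h fast, rats were exsanguinated at day +14. Livers were removed, rinsed in ice-cold buffer, blotted and weighed, and related to body weight. Data were analysed by repeated-measures ANOVA with Duncan's multiple range test.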

[23] = Effect of compound was measured on serum heparin-MnCl2 precipated ipoprotein Dawley rats at 0.4 mmol/kg dose(day+14).; assay type: functional; method in brief: as §5

NC1=C(O)C(=O)C(c2ccc(Cl)cc2)O1 (stereo not drawn)
alpha-lipoprotein cholesterol (Rattus norvegicus [1]): 43.7 mg/dL | alpha-lipoprotein cholesterol (Rattus norvegicus [2]): 33.2 mg/dL | alpha-lipoprotein cholesterol (Rattus norvegicus [3]): 43 mg/dL | alpha-lipoprotein cholesterol (Rattus norvegicus [4]): 43.8 mg/dL | alpha-lipoprotein cholesterol (Rattus norvegicus [5]): 38.8 mg/dL | serum total cholesterol (Rattus norvegicus [6]): 344 mg/dL | serum total cholesterol (Rattus norvegicus [7]): 278 mg/dL | serum total cholesterol (Rattus norvegicus [8]): 138 mg/dL | serum total cholesterol (Rattus norvegicus [9]): 252 mg/dL | serum total cholesterol (Rattus norvegicus [10]): 193 mg/dL | Serum total triglycerides (Rattus norvegicus [11]): 158 mg/dL | Serum total triglycerides (Rattus norvegicus [12]): 119 mg/dL | Serum total triglycerides (Rattus norvegicus [13]): 128 mg/dL | Serum total triglycerides (Rattus norvegicus [14]): 179 mg/dL | Liver CH levels (Rattus norvegicus [15]): 4.03 | Liver TG (Rattus norvegicus [16]): 2.8 | Ratio [17]: 7.13 | Ratio [18]: 3.43 | Ratio [19]: 5.59 | Ratio [20]: 3.65 | Serum total triglycerides (Rattus norvegicus [21]): 147 mg/dL | Ratio [22]: 4.1 | Ratio [23]: 6.31

— ChEMBL document CHEMBL1121938, “Hypocholesterolemic and antiaggregatory properties of 2-hydroxytetronic acid redox analogues an their relationship to clofibric acid” (1982)
